# Results reported in the array DNA melting data of Ke et al. (doi:10.1101/2024.01.08.574731).
# Experiments:
# [1] = melting temperature; fluorescence melt of hairpins on a sequencing array, two-state fit, raised by 9.35 °C to match UV melts; settings: sodium 0.088 M
# How it was run: (§1)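 Library hairpins on a sequenced MiSeq flow cell carried annealed Cy3 and quencher oligos, and their Cy3 fluorescence was imaged in 50 mM Na-HEPES pH 8.0 with 25 mM NaCl, in 2.5 °C steps up to 60 °C. Signals were normalised to Cy3 before quenching and to control constructs. Melting temperature and folding enthalpy were obtained from bootstrapped two-state fits, combined by inverse-variance weighting across four replicates, and the fitted temperatures were then raised by 9.35 °C to match UV melts.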
# [2] = folding enthalpy; higher = less favourable; fluorescence melt of hairpins on a sequencing array, two-state fit; settings: sodium 0.088 M
# How it was run: as §1
Sequence,Tm [1] [°C],folding enthalpy [2] [kcal/mol]
GTGGAGGGAAACCTCCAC (((((((....))))))),66.5,-40.9
GATCACAGAGTGATC ((((((...)))))),60.8,-35
GTGGGTCGAAAGACCAC (((.(((....)))))),57,-14.3
GATCAAGCACTTGATC ((((((....)))))),50.4,-38.4
GCTGCGGCGAAAGCCAGC (((..(((....)))))),57.4,-10.7
GATCATACACATGATC ((((((....)))))),47.2,-36
GCCCCCCCGAAAGGGGGC (((..(((....)))))),65.2,-11.2
GTGCAGGAAACTGCAC ((((((....)))))),68.2,-35.9
GCCTGGCCGAAAGGCGGC (((..(((....)))))),65.3,-18.4
GATCCCCATTGGGATC ((((((....)))))),59.6,-37.6
GCGGGTTGCCGC ((((....)))),57.2,-19.8
GCCTGTGGAAACACAGAC (.(((((....))))).),42.6,-15.8
GCAGACCGAAAGGTGTGC (((.(((....))).))),63,-35.8
GTACTGGCGAAAGCCTAC (((..(((....)))))),26.3,-11
GCGGCGCGAAAGCTTCGC (((..((....))..))),54.1,-16.8
GATCACCCAAGTGATC ((((((....)))))),55.7,-46.8
GCGGACTACCGC ((((....)))),54,-27.9
GACTGCGAAAGCAACGTC ((((((....)))..))),38.8,-15.2
GATCTTATGAAGATC ((((((...)))))),42.4,-28.1
GCGAAACCTCGC ((((....)))),49.5,-19.9
GATCTGGGAAACCAGATC (((((((....))))))),58.5,-45.4
GAGTGGGCGAAAGCCCTC (((..(((....)))))),34,-8.27
GCGTCGCAACGC ((((....)))),56.2,-20
GGCCACGAAAGTGAGCC ((((((....))).))),65.8,-27.1

Sequence,Tm [1] [°C],folding enthalpy [2] [kcal/mol]
GATCTGATCCAGATC ((((((...)))))),47.6,-35.2
GATCTATTTTTAGATC ((((((....)))))),44.3,-42.5
GCCGCTTCGAAAGAAGGC (((..(((....)))))),49.7,-13.2
GATCCTGTACAGGATC ((((((....)))))),60.2,-40.7
GCATTGCGAAAGCATGGC ((..(((....)))..)),45.8,-19.9
GCGTCCGAAAGGAGCGC ((((((....))).))),66.8,-22.9
GATCTACGATAGATC ((((((...)))))),35.4,-19.9
GTAACGCGAAAGCGGTAC (((.(((....))).))),65.3,-27.1
CGGTGGAAACACCG (((((....))))),68,-26.1
GCGTAACGAAAGTTTCGC (((.(((....))).))),57,-41.3
GTGCTGCCGAAAGGCCAC (((..(((....)))))),48.1,-11.5
GTTCTACGAAAGTAAAC (((.(((....)))))),27.6,-10.8
GACCACGGAAACATGGTC (((((.(....).))))),43.4,-35.5
GAAACGCGAAAGCGGTTC (((.(((....))).))),66.3,-27.2
GATCAACGCTTGATC ((((((...)))))),42,-31.4
GCCGCGCGAAAGCCAGGC (((..((....))..))),62,-27.8
GAAGGCGGAAACGCCCTC ((.((((....)))).)),35.1,-8.85
GTAGTTGGAAACAACTGC (.(((((....))))).),47.6,-18
GTGGCGGGAAACTGCCGC (.(((.(....).))).),53.5,-22.2
GCCGATGGAAACGTTGGC (((.(.(....).).))),43,-25.5
GCAAGAGGAAACTCTTAC (.(((((....))))).),28,-14.6
GCGAGCCATCGC ((((....)))),57.2,-28.4
GTCGCCGAAAGGCGTGAC ((((((....)))..))),36.3,-8.03
